This note sets out measurements from PubChem BioAssay AID1899 (The Scripps Research Institute Molecular Screening Center, 2009).

In all, about 300,000 compounds went through this assay and about 1,000 (0.33%) were called active.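 Rule for the calls: active = inhibition above the mean of all tested compounds plus 3 SD, set per screening campaign (cut at about 45% in these data); inactive = the rest.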 The sample as a whole holds a higher share of actives than the screen did.

As usually defined, the inhibition is the change of the read-out against control, counted positive when it falls.

The test system of this assay is HCV core protein (residues 1-106) dimerization. The assay is described as follows: inhibitors of HCV core protein dimerization, primary screen, biochemical, TR-FRET, high-throughput (AID 1899). Conditions: TR-FRET GST/Flag-core106 dimerization, 1536-well; at 5 µM; stronger effect = higher value. Summed up:
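System: GST/Flag-tagged HCV core106 proteins. Incubation: compound-protein-antibody incubation 4 h at 22.5 °C. Technique: HTRF with 340 nm excitation, 617/671 nm emission. Medium: KF-containing HEPES buffer, pH 7.45, DTT, CHAPS, BSA. Read-out: inhibition (%) from 671 over 617 nm ratio. Also added: Eu(K)-anti-GST 90 ng/mL plus XL665-anti-Flag 1 µg/mL.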
(In general: Time-resolved FRET reads energy transfer from a long-lived donor to a nearby acceptor.)
`O=C(Nc1ccccc1C(=O)N1CCCCC1)c1ccco1`: the inhibition is -1.76% (inactive). Regarding `COc1ccc2oc(=O)c(C(=O)NCc3ccccn3)cc2c1`, the inhibition was -1.18% (inactive). `O=C(Nc1cccc2ncccc12)C(Cl)(Cl)Cl`: the inhibition is -1.9% (inactive). With `O=C(COc1ccc(/C=N/NC(=O)c2ccc(O)cc2)cc1)Nc1ccc([N+](=O)[O-])cc1`, the inhibition was 55.5% (active). For `CC(C)(C)CC(=O)Nc1nnc(SCC(=O)NCc2cccs2)s1`, the inhibition was 10.5% (inactive). For `Nc1nonc1-n1nnc(C(=O)N/N=C/C2CCCCC2)c1-c1ccccc1`, the inhibition was -6.4% (inactive). Regarding `O=C(CCCN1C(=O)/C(=C\c2ccccc2)SC1=S)Nc1ccccc1O`, the inhibition is 1.56% (inactive). Regarding `COc1cccc2c(C)c(C(=O)O)[nH]c12`, the inhibition is 52.9% (active).

On to `Cc1ccc(C(=O)N/C(=C/c2ccc(-c3cccc([N+](=O)[O-])c3)o2)C(=O)NCCCN(C)C)cc1`, for which the inhibition is -11.9% (inactive). As for `Fc1ccc2c(c1)C(c1cccnc1)=NNC(c1cccs1)=N2`, the inhibition is -0.24% (inactive). On to `CNC(=O)C1CCN(S(=O)(=O)c2c(C)noc2/C=C/c2cccc(C)c2)CC1`, for which the inhibition is -2.65% (inactive).

`C=CCOC(=O)C1=C(C)NC(SCC(=O)OCC)=C(C#N)C1c1ccc(C)cc1` (stereo not drawn): the inhibition is 59.5% (active). On to `CCC(C)Cn1c(O)cc2nn(-c3nc4ccccc4s3)c(=O)c-2c1C` (stereo not drawn), for which the inhibition is 55.2% (active). On to `COC(=O)CCCC1=CC2=CC(=O)C(C)(OC(=O)c3cccs3)C(=O)C2=CN1CC1CC1` (stereo not drawn), for which the inhibition was -6.02% (inactive). With `CCc1ccc(NC(=O)CN2C(=O)CSC2=O)cc1`, the inhibition is -2.17% (inactive). Next, `COc1cccc(OC)c1CN(C)C(=O)c1cnccc1C(F)(F)F`: -2.76% (inactive); `CCn1cc(C(=O)N2CC(C)CC(C)C2)c(=O)c2cc(S(=O)(=O)N3CCCC3)ccc21` (stereo not drawn): -3.07% (inactive); `CCOC(=O)CSc1nc2ccc(C)cc2n2cnnc12`: -1.27% (inactive). In the case of `COc1ccc2nc(SCc3ccccc3)nc(C)c2c1`, the inhibition is -8.86% (inactive).

In the case of `CN(C)/C(CN1CCCCC1)=C1\N=C(c2ccccc2)OC1=O`, the inhibition was -2.51% (inactive).

Take `Cc1ccc(NC(=S)NC(=O)/C=C/c2ccc(Cl)cc2)cc1`: the inhibition was -5.71% (inactive). As to `Cc1ccc(CN(N=Nc2nonc2N)c2nonc2N)c(C)c1`, the inhibition is 0.98% (inactive). For `Cc1nnc(SC(C(=O)Nc2cc(Cl)cc(Cl)c2)c2ccccc2)[nH]c1=O` (stereo not drawn), the inhibition is 4.94% (inactive).

For `C=CCC(Nc1ccccc1)c1cccc(OC)c1OC` (stereo not drawn), the inhibition is 2.92% (inactive).

Turning to `COc1cc(/C=N/NC(=O)c2cc(C)n(-c3ccc(F)cc3)c2C)cc(OC)c1O`, the inhibition was 4.09% (inactive).

As for `CN1/C(=c2/s/c(=C3/C(=O)N(c4ccccc4)NC3=Nc3ccccc3)n(C)c2=O)C(C)(C)c2ccccc21`, the inhibition is 21.6% (inactive). With `CS(=O)(=O)c1ccc2c(c1)SC1=NC(=O)/C(=C/c3ccco3)C(=N)N12`, the inhibition is 79.4% (active). On to `Cc1ccccc1NC(=O)CN1C(=O)N/C(=C\c2cccn2-c2cccc(C(=O)O)c2)C1=O`, for which the inhibition was -4.12% (inactive). Turning to `CCOC(=O)C1CSC(CC(=O)Nc2ccc(OCC)cc2)C(=O)N1` (stereo not drawn), the inhibition is -5.22% (inactive).

For the molecule `Cc1cc(C2=NNC(=Nc3ccc(S(=O)(=O)N4CCOCC4)cc3)SC2)c(C)n1CC1CCCO1` (stereo not drawn), the inhibition was 55.5% (active).

As for `COc1ccc(/C=N/NS(=O)(=O)c2ccc(NC(C)=O)cc2)cc1`, the inhibition was -3.63% (inactive). Next, `O=c1[nH]c(SCc2ccccc2)nnc1-c1ccccc1`: 4.19% (inactive). In the case of `CC(C(=O)N=Nc1c(O)n(C)c2ccc(Br)cc12)n1cnc2ccccc2c1=O` (stereo not drawn) it was 11.6% (inactive); in that of `C=CCN1C=C2C(=O)C(C)(OC(=O)CCc3ccccc3)C(=O)C=C2C=C1c1ccc(C#N)cc1` (stereo not drawn), 49% (active).

Regarding `CC(C)(C)n1nnnc1C(c1ccccc1F)N1CCN(C(=O)c2ccco2)CC1` (stereo not drawn), the inhibition is -2.83% (inactive). Take `Cc1noc(/C=C/c2ccco2)c1S(=O)(=O)N1CCC(C(=O)N2CCc3ccccc32)CC1`: the inhibition was 66.4% (active). Next, `COc1ccc(N2CCN(C(=O)CSc3nc4cc(OC)c(OC)cc4cc3C#N)CC2)cc1`: 53.1% (active); `COc1ccc(OCC(=O)NN2Cc3ccccc3C2=N)cc1`: -6.41% (inactive). As to `Cc1cc(/C=C2\SC(=O)N(C)C2=O)c(C)n1-c1cccc(C(=O)O)c1`, the inhibition was 8.51% (inactive). For `CCn1cc(/C=C(\NC(=O)c2cc(OC)c(OC)c(OC)c2)C(=O)N2CCN(C)CC2)c2ccccc21`, the inhibition was -12.2% (inactive). For `Cc1ccc(C)c2[nH]c(=O)c(CN(Cc3cccnc3)C(=S)NCc3ccco3)cc12`, the inhibition is 7.88% (inactive). For the molecule `CSc1nc(-c2ccco2)nn1C(=O)CCc1ccccc1`, the inhibition is -2.5% (inactive). With `CCNC(=O)c1sccc1-n1cccc1`, the inhibition was 0.55% (inactive). For the molecule `Cn1cncc1COC(=O)c1ccc(Cl)cc1`, the inhibition is 1.11% (inactive).

For `COc1ccc(NC(=O)CCNC(=O)Cn2ccc3ccccc3c2=O)c(OC)c1`, the inhibition was -5.48% (inactive). For `Cc1cccc(NC(=O)CN2CCCN(S(=O)(=O)c3ccc(Br)s3)CC2)c1`, the inhibition is 3.89% (inactive). Next, `Cc1cc2c(cc1C)N(C(=O)CN1C(=O)c3ccccc3C1=O)C(C)(C)c1ssc(=S)c1-2`: 20.8% (inactive); `CC(C(=O)O)n1cnc2sc3c(c2c1=O)CCCC3` (stereo not drawn): 0.01% (inactive). Next, `NC(=O)CCN1CCN(S(=O)(=O)/C=C/c2ccccc2)CC1`: 0.92% (inactive); `Cc1ccc(/C=N/NC(=O)COc2ccccc2-c2ccccc2)cc1`: -1.07% (inactive).

On to `Cc1cccc(C)c1NC(=O)CN1C(=O)C(C)Oc2ccccc21` (stereo not drawn), for which the inhibition is 5.55% (inactive).

With `COCCNC(=O)Nc1ccc2nc(-c3ccco3)c(-c3ccco3)nc2c1`, the inhibition is 83.7% (active). As for `COc1ccc(/C=C/C2=CC(C)(C)NC(=S)N2)c(OC)c1`, the inhibition was 3.61% (inactive). As to `O=C(COc1ccc([N+](=O)[O-])cc1)Nc1ccc(N2CCCC2)cc1`, the inhibition was 9.26% (inactive).

`Cc1cc(C)c2nc(N3CCCC3)c(C#N)cc2c1`: the inhibition was 51.7% (active). In the case of `O=C(Nc1ccc(-n2ccnc2P(=O)(O)c2ccccc2)cc1)c1ccccc1Br` it was 3.36% (inactive). Next, `Cc1cccc(C2=N/C(=C/c3cccs3)C(=O)O2)c1`: 2.89% (inactive). For `Cn1nnnc1SCC(=O)N1CCN(C(c2ccccc2)c2ccccc2)CC1`, the inhibition is 2.43% (inactive). With `CC(=O)c1ccc(S(=O)(=O)N2CCN(C(=O)/C=C/c3ccc4ccccc4n3)CC2)cc1`, the inhibition was 34.5% (inactive). Take `CC(=O)c1c(Nc2ccccc2)sc(C(=O)c2ccccc2)c1C`: the inhibition was -11.1% (inactive).

Regarding `O=C(CN1CCN(S(=O)(=O)/C=C/c2ccccc2)CC1)Nc1ccc(N2CCOCC2)cc1`, the inhibition was 2.85% (inactive).

`CC1(c2nnc(-c3ccncc3)o2)CC(c2cccnc2)=NO1` (stereo not drawn): the inhibition was 1.13% (inactive).

`CN1C/C(=C/c2cccs2)C(=O)/C(=C\c2cccs2)C1`: the inhibition was 6.47% (inactive). As to `O=C(O)CCCC(=O)N1N=C(c2ccco2)CC1c1ccco1` (stereo not drawn), the inhibition is -3.41% (inactive). Turning to `Nc1c(-c2ccc(F)cc2)cnc2ncnn12`, the inhibition was 0.37% (inactive).

With `O=C(C1CCCN(S(=O)(=O)c2ccccc2)C1)N1CCN(c2ccc(F)cc2)CC1` (stereo not drawn), the inhibition was -13.8% (inactive). For `Cc1nn(C(=O)c2ccoc2C)c(N)c1-c1ccccc1`, the inhibition is -11.9% (inactive).

As to `COc1cc2c(C(=O)O)c(C)n(C)c2c2ccccc12`, the inhibition is -16.5% (inactive). For the molecule `C/C(=N\NC(=O)c1ccc(CSc2nc(C)cc(C)n2)cc1)C1CCCCC1`, the inhibition was 7.33% (inactive). Next, `O=C(Nc1ccncc1)c1cc(-c2ccccn2)nc2ccc(Br)cc12`: -6.91% (inactive).

Consider `CC1(OC(=O)CCc2ccccc2)C(=O)C=C2C=C(c3ccc(C#N)cc3)N(CCc3ccccn3)C=C2C1=O` (stereo not drawn), for which the inhibition is 13.8% (inactive). Consider `O=S(=O)(Nc1ccc(O)c2ccccc12)c1ccc(OC(F)(F)F)cc1`, for which the inhibition is -9.45% (inactive). Regarding `COc1ccc2c(c1)C(c1cccs1)=NNC(c1cccnc1)=N2`, the inhibition is 48.7% (active). As to `O=C(O)Cc1sc(-c2ccccc2)nc1-c1cccs1`, the inhibition is 5.73% (inactive). On to `O=C(CCCN1C(=O)/C(=C\c2ccco2)SC1=S)Nc1cccc2ccccc12`, for which the inhibition is 50.6% (active). Regarding `CCOc1ccccc1/C=c1\sc2nc(-c3ccco3)nn2c1=O`, the inhibition is 62.2% (active). Consider `COc1ccc(S(=O)(=O)N2CCOC23CCN(S(=O)(=O)c2ccc([N+](=O)[O-])cc2)CC3)cc1`, for which the inhibition was 7.35% (inactive). As to `CCOc1ccc(-c2nnn(CC(=O)N3CCN(c4ccc(OC)cc4)CC3)n2)cc1OCC`, the inhibition is 7.89% (inactive). With `CN(C(=O)COc1nnc(-c2cccs2)c(-c2cccs2)n1)c1ccccc1`, the inhibition was 49% (active). On to `Cc1ccc(C)c(NS(=O)(=O)c2c(C)[nH]c(C)c2C(=O)N2CCCCC2)c1`, for which the inhibition is -13.2% (inactive). Turning to `Fc1ccc(-c2ccc(NCCN3CCOCC3)nn2)cc1`, the inhibition was -9.05% (inactive). As to `Cc1ccc(S(=O)Cc2ccc(C(=O)N3CCN(C4CCCCC4)CC3)o2)cc1` (stereo not drawn), the inhibition is 2.42% (inactive). `Cc1ccc(N=C2NC(=O)/C(=C/C=C/c3ccco3)S2)cc1C`: the inhibition is 61.8% (active).

In the case of `N#Cc1ccccc1CN1C(=O)S/C(=C/c2cccn2-c2cccc(C(=O)O)c2)C1=O`, the inhibition was 74.2% (active). Consider `CC1(OC(=O)C2CCCC2)C(=O)C=C2C=C(c3ccc(C#N)cc3)OC=C2C1=O` (stereo not drawn), for which the inhibition is 53.6% (active). Next, `COc1ccc(N2CCN(C(=O)CSc3nnc4ncccn34)CC2)cc1`: -2.8% (inactive); `COc1ccc(NC(=O)c2ccccc2CC[N+](=O)[O-])cc1`: 1.6% (inactive). In the case of `COc1ccc(OC)c(NC(=O)Cc2cccs2)c1` it was 14.6% (inactive).
